Source: PubChem BioAssay (several laboratories)
In the library only some 4% were active in any assay of this set; here they are far more common.
NTR1 agonist = NTR1 (human) agonism | P30989 | NTR1-U2OS beta-arrestin-GFP spot imaging, agonist mode | activation, % at 20 µM | hit rate 0.17% among 330,000;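 active = activation at or above 40% of the spot to cytoplasm intensity ratio, with at least 20 cells analyzed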;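 note: 0% = DMSO without peptide and 100% = 100 nM NTR1 peptide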
Target sequence (P30989 whole entry, looked up): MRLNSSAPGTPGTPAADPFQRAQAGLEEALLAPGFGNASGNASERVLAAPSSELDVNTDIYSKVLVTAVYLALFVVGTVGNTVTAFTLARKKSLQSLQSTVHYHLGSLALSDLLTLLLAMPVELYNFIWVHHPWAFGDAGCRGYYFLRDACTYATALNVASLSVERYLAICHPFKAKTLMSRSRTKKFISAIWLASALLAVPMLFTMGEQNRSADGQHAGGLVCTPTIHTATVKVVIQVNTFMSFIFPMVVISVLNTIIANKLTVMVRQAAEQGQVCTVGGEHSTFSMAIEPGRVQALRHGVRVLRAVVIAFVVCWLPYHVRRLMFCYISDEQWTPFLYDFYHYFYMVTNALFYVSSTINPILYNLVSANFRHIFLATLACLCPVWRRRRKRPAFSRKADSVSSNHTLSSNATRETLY
OX1R antag-1 = antagonists of human orexin 1 receptor (OX1R). O43613. OX1R-expressing cells, FRET antagonist read-out. inhibition, % at 6.6 µM. hit rate 1.8% among 330,000; in the data active = inhibition mostly above about 38%, no sharp cut-off; inactive = mostly below about 40%;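 note: 0% = agonist challenge alone and 100% = reference antagonist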
CHO parental Ca = counter-screen: ATP calcium response change in parental CHO cells; parental CHO-K1, ATP-induced calcium, Fluo-8 fluorescence; hit rate 0.63% among 330,000; inhibition, % at 5.6 µM; AID 463079;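 active = inhibition above that plate's mean sample inhibition plus 3 SD, cut at about 26% in these data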;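 note: 0% = ATP-challenged DMSO wells and 100% = DMSO wells without ATP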
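Test system: parental CHO cells; detection: calcium-sensitive Fluo-8 fluorescence; evaluation: percent inhibition of calcium signal; also added: ATP as calcium-mobilizing challenge; repeats: one well per compound; control set: ATP-challenged DMSO wells low, unchallenged DMSO wells high; compound: single nominal dose of 5.6 µM per compound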
TAAR1 antag = antagonists of human TAAR1; AID 624466; inhibition, % at 3 µM; CHO RD-HGA16 TAAR1, Fluo-8 calcium fluorescence, antagonist; hit rate 1.5% among 360,000; Q96RJ0;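 active = inhibition above a per-plate cutoff, the mean inhibition of test compounds on that plate plus 3 SD, cut at about 49% in these data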;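 note: 0% = DMSO plus EC80 beta-PEA response and 100% = DMSO alone without agonist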
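test system = CHO RD-HGA16 cells bearing hTAAR1 | replication = singlicate | controls = DMSO-only wells and EC80 β-PEA-stimulated wells | reagent = EC80 β-phenethylamine stimulus | read-out basis = percent inhibition of PEA-evoked calcium signal, max/basal emission ratio | schedule = seeding 17-24 h prior, 75-min 37 °C, 30-min RT dye loading | signal = kinetic Fluo-8 calcium fluorescence measurement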
OX1R antag-2 = blocks the human orexin 1 receptor | CHO/OX1R cells, Fluo-8 calcium fluorescence, orexin A | AID 434989 | O43613 | inhibition, % at 5 µM | hit rate 0.43% among 330,000;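 active = inhibition above its plate's threshold, mean inhibition of all tested compounds on the plate plus 3 SD, cut at about 37% in these data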;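 note: 0% = orexin A challenge wells and 100% = SB-334867-A antagonist wells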
TAAR1 ag = human TAAR1 agonism. Q96RJ0. CHO RD-HGA16 TAAR1, Fluo-8 calcium fluorescence; vehicle wells 0%, saturating PEA agonist 100%. activation, % at 3 µM. hit rate 0.99% among 360,000. AID 624467;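 active = activation above the mean activation of all test compounds in the run plus 3 SD, cut at about 38% in these data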
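Test system: RD-HGA16 (CHO) cells co-expressing Gα16 and hTAAR1 / Benchmarks: DMSO vehicle as 0%, PEA at EC100 as 100% / Repeats: no replicates (n 1) / Measure: % activation from peak over basal fluorescence ratio, DMSO-to-PEA scaled / Timing: 17-24 h plating, Fluo-8 75 min 37 °C, 30 min RT / Technique: kinetic Fluo-8 calcium fluorescence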
* marks the source's active call; other numbers are inactive results; / = not tested or not shown.

SMILES	NTR1 agonist	OX1R antag-1	CHO parental Ca	TAAR1 antag	OX1R antag-2	TAAR1 ag
O=C1c2ccccc2C(=O)N1CCCCCc1nc(-c2ccccc2)no1	1	74*	-12	15	27	9
CCOc1ccc(N(CC(=O)Nc2ccccc2OCC)S(=O)(=O)c2c(C)noc2C)cc1	2	7	-29	-2	-19	0
CN(C)C=NC(=O)c1ccc([N+](=O)[O-])c(CS(=O)(=O)c2ccc(Cl)cc2)c1	2	72*	-9	-5	-9	11
O=S(=O)(NCC1CCCO1)c1ccc(-c2ccc(S(=O)(=O)NCC3CCCO3)cc2)cc1 (stereo not drawn)	7	21	41*	16	40*	9
Cc1cc(C(=O)OCC(=O)Nc2c(Cl)cccc2C(F)(F)F)c(C)o1	1	14	0	0	-5	2
O=C(O)CCCCCN1C(=O)/C(=C/c2cn(-c3ccccc3)nc2-c2cccs2)SC1=S	/	/	/	14	/	0
CN(C)S(=O)(=O)c1ccc(NC(=O)CSc2ncnc3ccccc23)cc1	-2	8	-5	-6	-1	5
CCOC(=O)/C(=C\Nc1cccc(OCc2ccccc2)c1)NC(=O)c1ccccc1	/	/	/	23	/	2
CCOC(=O)c1snc2c(=O)[nH]cnc12	6	42*	4	-5	-1	19
O=C(c1ccco1)N1CCN(Cc2cc(=O)c(OCc3ccc([N+](=O)[O-])cc3)co2)CC1	0	39*	-5	-32	-12	0
C[C@@H]1CN([C@H](C)CO)C(=O)CCCn2cc(nn2)CO[C@H]1CN(C)C(=O)Oc1ccccc1	/	/	/	-13	/	4
CC(C)OC(=O)/C(=C\c1ccc2c(c1)c1ccccc1n2C)NC(=O)c1ccccc1	4	35	4	50*	15	4
COc1ccc(C(=O)Nc2ccccc2-c2nnn(CC(=O)N3CCOCC3)n2)cc1	0	0	-8	18	-9	11
O=C(CCC(=O)N1CCOc2ccccc21)NCCN1CCOCC1	0	5	-1	7	13	2
COc1ccc(C)cc1NC(=O)C1CCCN(S(=O)(=O)c2cccs2)C1 (stereo not drawn)	0	37*	-21	-9	-13	0
Cc1cc(OC(C)C(=O)NCCN2CCOCC2)c2c(C)cc(=O)oc2c1 (stereo not drawn)	0	2	-5	-4	7	2
O=C(Cc1ccccc1)Nn1c(O)c(/C=C2\C=Nc3ccccc32)sc1=S	/	43	4	54*	21	22
CCOc1ccc(S(=O)(=O)N2CCOCC2)cc1NC(=O)CSCC(=O)Nc1ccc(C)cc1	1	28	-22	-21	-18	2
NC(=O)c1c(N)[nH]c(C(=O)c2ccccc2)c1-c1ccc2c(c1)OCO2	/	/	/	-13	/	5
Cc1ccc(S(=O)(=O)/N=C2\C(=O)c3ccccc3C([O-])=C2n2cc[n+](CCC(C)C)c2)cc1	2	44*	-9	/	-15	/
Cc1nn(-c2ccccc2)c(C)c1NC(=O)COC(=O)/C=C/c1ccccc1	1	15	1	60*	-3	19
CCC(C)NC(=O)C1CCC(CNS(=O)(=O)c2cccc3nsnc23)CC1 (stereo not drawn)	1	50*	-10	/	-8	/
O=C(NCCc1ccccc1)c1noc2c1CCc1ccccc1-2	6	29	-18	67*	-24	31
CCOC(=O)CSc1nc2sc(C)c(C)c2c(=O)[nH]1	-1	23	-24	1	-11	2
CN1C(=O)C(=O)N(CC(=O)Nc2ccccc2OC(F)F)C1=O	2	-1	4	13	7	1
CCn1ncc(CN2CCCC(C(=O)Nc3cccc(-c4cc5ccccc5[nH]4)c3)C2)c1C (stereo not drawn)	6	7	-9	21	-11	41*
Cc1cc(C)cc(NC(=O)c2cccc3c2C(=O)N(C2CCCCC2)C3)c1	7	4	-15	/	-18	/
O=C(O)COc1ccccc1/C=C1\SC(=S)N(NC(=O)c2ccccc2O)C1=O	0	28	-14	-6	-4	10
COc1cc(CNCCc2ccccc2)ccc1OCC(=O)NC(C)(C)C	0	10	-12	-1	-39	67*
